Molecules are shown by their SMILES.

This is an account of results in ChEMBL document CHEMBL1124353, “(R)- and (S)-5,6,7,8-tetrahydro-1-hydroxy-N,N-dipropyl-9H-benzocyclohepten- 8-ylamine. Stereoselective interactions with 5-HT1A receptors in the brain” (J Med Chem, 1989).

Experiment [1] addresses T1, 5-hydroxytryptamine receptor 1A (Rattus norvegicus, UniProt P19327).
T1 sequence (P19327 whole entry): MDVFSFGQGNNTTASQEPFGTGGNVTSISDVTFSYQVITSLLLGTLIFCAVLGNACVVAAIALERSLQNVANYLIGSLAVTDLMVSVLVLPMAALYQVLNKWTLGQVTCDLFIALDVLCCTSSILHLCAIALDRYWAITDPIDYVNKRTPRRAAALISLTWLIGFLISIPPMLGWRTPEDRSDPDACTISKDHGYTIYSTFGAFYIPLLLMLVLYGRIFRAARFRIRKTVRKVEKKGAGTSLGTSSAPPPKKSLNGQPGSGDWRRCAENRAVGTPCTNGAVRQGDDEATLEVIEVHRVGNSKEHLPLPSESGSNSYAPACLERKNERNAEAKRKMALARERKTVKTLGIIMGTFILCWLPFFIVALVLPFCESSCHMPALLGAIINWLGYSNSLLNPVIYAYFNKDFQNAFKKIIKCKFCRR
As to the kind of experiment: Affinity for 5-hydroxytryptamine 1A receptor site. In outline: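 Rat (male Sprague–Dawley) cortex plus hippocampus homogenised in 50 mM Tris-HCl with 4.0 mM CaCl2 and 5.7 mM ascorbate, pH 7.5, washed, pooled (≥6 rats), pargyline 10 μM pretreated. Incubated at 37 °C for 10 min with 2 nM [3H]-8-OH-DPAT and 1–300 nM competitor. Filtered, scintillation counted; 10 μM 5-HT defines nonspecific binding. Ki from nonlinear least-squares using Kd 1.4 nM.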

Experiment [2] has as its system Rattus norvegicus. As to the kind of experiment: In vivo accumulation of 5-HTP in limbic of rat brain for following at 10 umol/Kg. The experiment is classed as functional. An outline of the steps:
(§1)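 Nonreserpinised male Sprague–Dawley rats (180–220 g) given drug as hydrochloride sc in saline, 30 min before aromatic L-amino acid decarboxylase inhibitor NSD 1015; killed 30 min after NSD 1015. Striatum and limbic system (rhinal fissure landmark) dissected. 5-HTP or DOPA measured by ion-pair reversed-phase HPLC with electrochemical detection, ng/g; means ± SEM, n = 3–7 per dose group, Dunnett's test vs control.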

Experiment [3] deals with Rattus norvegicus. As to the kind of experiment: In vivo accumulation of dopamine in striatum of rat brain at 3.2 umol/Kg. The experiment is classed as functional. An outline of the steps:
as §1

Experiment [4] deals with Rattus norvegicus. As to the kind of experiment: In vivo accumulation of 5-HTP in limbic of rat brain for following at 32 umol/Kg. The class given is functional. In outline:
as §1

Experiment [5] deals with Rattus norvegicus. As to the kind of experiment: In vivo accumulation of 5-HTP in limbic of rat brain at 3.2 umol/Kg. The class given is functional. An outline of the steps:
as §1

Experiment [6] deals with Rattus norvegicus. As to the kind of experiment: In vivo accumulation 5-HTP in striatum of rat brain striatum at 32 umol/Kg. The experiment is classed as functional. In outline:
as §1

Experiment [7] relates to Rattus norvegicus. As to the kind of experiment: In vivo accumulations of dopamine in limbic of rat brain at 32 umol/Kg. The experiment is classed as functional. An outline of the steps: as §1
Experiment [8] concerns Rattus norvegicus. As to the kind of experiment: In vivo accumulations of dopamine in limbic of rat brain at 10 umol/Kg. The class given is functional. In outline: as §1
Experiment [9] relates to Rattus norvegicus. As to the kind of experiment: In vivo accumulation 5-HTP in striatum of rat brain at 10 umol/Kg. The experiment is classed as functional. An outline of the steps:
as §1

Experiment [10] deals with Rattus norvegicus. As to the kind of experiment: In vivo accumulations of dopamine in limbic of rat brain for at 3.2 umol/Kg. The experiment is classed as functional. In outline:
as §1

Experiment [11] relates to Rattus norvegicus. As to the kind of experiment: In vivo accumulation of dopamine in striatum of rat brain at 32 umol/Kg. The class given is functional. In outline: as §1
Experiment [12] deals with Rattus norvegicus. As to the kind of experiment: In vivo accumulation of dopamine in striatum of rat brain at 10 umol/Kg. The experiment is classed as functional. An outline of the steps: as §1
For experiment [13], the system named is Rattus norvegicus. As to the kind of experiment: In vivo accumulation of dopamine in striatum of rat brain at 32 umol/kg with reserpine pretreatment. The class given is functional. In outline:
(§2)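 Male Sprague–Dawley rats pretreated with reserpine (8 μmol/kg, 4 h before), then given drug sc as hydrochloride in saline 30 min before NSD 1015 decarboxylase inhibition; killed 30 min later. Striatal and limbic 5-HTP or DOPA determined by ion-pair reversed-phase HPLC with electrochemical detection, ng/g; means ± SEM, n = 3–7; Dunnett's test vs reserpinised controls.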

Experiment [14] concerns Rattus norvegicus. As to the kind of experiment: In vivo accumulation 5-HTP in striatum of rat brain striatum at 32 umol/kg reserpine pretreatment. The class given is functional. In outline: as §2
Experiment [15] concerns Rattus norvegicus. As to the kind of experiment: In vivo accumulation of 5-HTP in limbic of rat brain for following at 32 umol/kg reserpine pretreatment. The experiment is classed as functional. An outline of the steps:
as §2

Experiment [16] relates to Rattus norvegicus. As to the kind of experiment: In vivo accumulation 5-HTP in striatum of rat brain at 3.2 umol/Kg. The experiment is classed as functional. An outline of the steps:
as §1

In general, Ki refers to a dissociation constant, usually derived from enzyme kinetics or from competition with a known ligand. In experiment [1], `CCCN(CCC)[C@@H]1CCCc2cccc(O)c2C1` returned a Ki of 29.7 nM. The Dose is 122 µM/kg in the experiment on Rattus norvegicus [2]; 1068 µM/kg in the experiment with Rattus norvegicus [3]; 76 µM/kg in the experiment with Rattus norvegicus [4]; 132 µM/kg in the experiment on Rattus norvegicus [5]; 54 µM/kg with Rattus norvegicus [6]; 437 µM/kg with Rattus norvegicus [7]. The Dose in the experiment with Rattus norvegicus [8] was 314 µM/kg; in the experiment on Rattus norvegicus [9] it was 60 µM/kg; in the experiment with Rattus norvegicus [10] it was 408 µM/kg; with Rattus norvegicus [11], 1035 µM/kg; with Rattus norvegicus [12], 919 µM/kg.
In [1], `CCCN(CCC)[C@H]1CCCc2cccc(O)c2C1` gave a Ki of more than 300 nM. Moreover, the Dose in the experiment with Rattus norvegicus [13] came to 1934 µM/kg; with Rattus norvegicus [2], 170 µM/kg; in the experiment with Rattus norvegicus [14], 74 µM/kg; in the experiment with Rattus norvegicus [3], 1003 µM/kg; in the experiment with Rattus norvegicus [15], 154 µM/kg; in the experiment on Rattus norvegicus [5], 194 µM/kg. The Dose in the experiment with Rattus norvegicus [8] is 381 µM/kg; in the experiment with Rattus norvegicus [9], 98 µM/kg; in the experiment with Rattus norvegicus [10] it was 331 µM/kg; in the experiment with Rattus norvegicus [12], 830 µM/kg; in the experiment on Rattus norvegicus [16], 110 µM/kg.
